For the experiment, the target named is rat intestinal sucrase (Rattus norvegicus, UniProt P23739). In words: Assay of sucrase inhibitory activity. The class given is biochemical. The gist of the method: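 Rat intestinal sucrase-isomaltase prepared by Dahlqvist's method. Enzyme preincubated 10 min at 37°C with test sample (25–200 µg/ml, maleate buffer pH 6.0); reaction started with 60 mM sucrose solution, stopped after 30 min with 3,5-dinitrosalicylic acid reagent, boiled 5 min, A540 read. % inhibition relative to untreated-enzyme control lacking sample; three experiments.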
Chain of rat intestinal sucrase (P23739 whole entry): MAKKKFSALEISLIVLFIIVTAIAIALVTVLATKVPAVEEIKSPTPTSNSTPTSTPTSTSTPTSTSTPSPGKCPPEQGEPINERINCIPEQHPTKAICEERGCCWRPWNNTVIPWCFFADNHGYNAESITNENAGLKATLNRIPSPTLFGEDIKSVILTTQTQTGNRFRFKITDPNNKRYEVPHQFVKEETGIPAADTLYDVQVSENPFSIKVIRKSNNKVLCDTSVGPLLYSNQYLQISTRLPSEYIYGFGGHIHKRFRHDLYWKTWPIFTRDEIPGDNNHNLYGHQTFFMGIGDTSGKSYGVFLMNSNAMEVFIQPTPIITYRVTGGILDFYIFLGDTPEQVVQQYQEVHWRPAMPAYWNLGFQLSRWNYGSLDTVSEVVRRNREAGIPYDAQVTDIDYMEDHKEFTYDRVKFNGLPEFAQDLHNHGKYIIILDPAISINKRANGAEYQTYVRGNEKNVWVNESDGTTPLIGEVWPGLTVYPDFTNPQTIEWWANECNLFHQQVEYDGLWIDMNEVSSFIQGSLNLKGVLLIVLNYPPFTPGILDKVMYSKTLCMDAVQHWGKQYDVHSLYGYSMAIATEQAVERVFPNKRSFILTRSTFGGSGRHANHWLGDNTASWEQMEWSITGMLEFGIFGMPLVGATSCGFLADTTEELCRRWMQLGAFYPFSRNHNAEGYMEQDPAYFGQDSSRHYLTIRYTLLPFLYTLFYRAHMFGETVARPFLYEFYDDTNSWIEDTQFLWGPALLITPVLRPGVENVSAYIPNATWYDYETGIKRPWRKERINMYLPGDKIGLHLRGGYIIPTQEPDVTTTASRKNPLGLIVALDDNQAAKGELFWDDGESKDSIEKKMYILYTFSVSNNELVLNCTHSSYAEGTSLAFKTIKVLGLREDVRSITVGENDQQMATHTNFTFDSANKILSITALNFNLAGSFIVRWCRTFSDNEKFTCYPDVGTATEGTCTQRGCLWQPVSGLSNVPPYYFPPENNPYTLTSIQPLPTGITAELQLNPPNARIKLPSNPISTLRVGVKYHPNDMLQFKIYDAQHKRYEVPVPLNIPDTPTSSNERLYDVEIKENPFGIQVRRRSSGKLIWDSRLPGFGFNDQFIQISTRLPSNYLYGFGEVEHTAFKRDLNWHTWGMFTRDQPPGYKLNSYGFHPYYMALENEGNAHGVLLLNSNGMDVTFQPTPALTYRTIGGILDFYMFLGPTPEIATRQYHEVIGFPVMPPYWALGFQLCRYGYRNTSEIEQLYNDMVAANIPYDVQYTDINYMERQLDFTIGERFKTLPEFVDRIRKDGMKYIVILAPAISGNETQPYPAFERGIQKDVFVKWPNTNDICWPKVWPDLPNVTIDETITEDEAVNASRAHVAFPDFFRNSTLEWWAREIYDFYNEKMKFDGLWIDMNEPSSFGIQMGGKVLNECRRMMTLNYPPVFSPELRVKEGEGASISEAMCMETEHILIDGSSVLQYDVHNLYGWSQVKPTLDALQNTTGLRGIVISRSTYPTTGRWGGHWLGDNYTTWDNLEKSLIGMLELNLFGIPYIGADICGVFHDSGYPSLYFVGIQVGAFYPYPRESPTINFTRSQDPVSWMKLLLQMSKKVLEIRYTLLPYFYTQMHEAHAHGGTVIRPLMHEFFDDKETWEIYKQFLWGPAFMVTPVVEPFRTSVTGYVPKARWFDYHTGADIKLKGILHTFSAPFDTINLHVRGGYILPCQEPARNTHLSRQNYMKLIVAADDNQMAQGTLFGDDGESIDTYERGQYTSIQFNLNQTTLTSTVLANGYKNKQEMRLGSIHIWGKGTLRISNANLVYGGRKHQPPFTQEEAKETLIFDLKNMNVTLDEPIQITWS

Turning to `O=C1O[C@H]2[C@H](O)[C@@H](CO)OC(O)[C@@H]2OC(=O)c2cc(O)c(O)c(O)c2-c2c1cc(O)c(O)c2O` (stereo partly drawn) [Compound 2, 2,3-hexahydroxydiphenoyl-(α/β)-D-^4C1-glucopyranose], where the note is “rat intestinal sucrase, in vitro”, the “sucrase inhibitory activity IC50” value amounted to 195.62 µg/mL.

`O=c1c(O[C@@H]2O[C@@H](CO)[C@H](O)[C@H]2O)c(-c2ccc(O)c(O)c2)oc2cc(O)cc(O)c12` [Compound 3, avicularin]: half-maximal inhibition (IC50) was put at 217 µM.

Regarding `O=C1OC[C@H]2OC(=O)c3cc(O)c(O)c(O)c3-c3c(O)c(O)c(O)c4c3C(=O)O[C@H]([C@H]3OC(=O)c5c-4c(O)c(O)c(O)c5[C@H]3O)[C@@H]2OC(=O)c2cc(O)c(O)c(O)c2-c2c1cc(O)c(O)c2O` [Compound 4, castalagin], the IC50 is 148 µM.

In turn, `O=c1c(O[C@@H]2O[C@H](CO)[C@@H](O)[C@H](O)[C@H]2O)c(-c2ccc(O)c(O)c2)oc2cc(O)cc(O)c12` [Compound 5, quercetin-3-O-glucoside] gave an IC50 of 194 µM.

As a reminder, the IC50 is the concentration that inhibits the measured activity by half.
